According to ChEMBL document CHEMBL3098021, “New anti-inflammatory cembranoid diterpenoids from the Vietnamese soft coral Lobophytum crassum” (Bioorg Med Chem Lett, 2014):
pIC50: −log10 of the molar value.

Experiments:
HepG2 [1] = experiment: Inhibition of TNF-alpha-induced iNOS mRNA expression in human HepG2 cells preincubated for 1 hr followed by TNF-alpha challenge measured after 6 hrs by RT-PCR analysis; type: functional, cell-based
HepG2 [2] = experiment: Inhibition of TNF-alpha-induced COX2 mRNA expression in human HepG2 cells preincubated for 1 hr followed by TNF-alpha challenge measured after 6 hrs by RT-PCR analysis; type: functional, cell-based
[3] = (§1) Inhibition of TNF-alpha-induced NF-kappaB transcriptional activation in human HepG2 cells preincubated for 1 hr followed by TNF-alpha challenge measured after 1 hr by luciferase reporter gene assay; type: cell-based
Method in brief: (§2)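 HepG2 cells were transfected with an NF-κB-responsive firefly luciferase reporter plasmid (minimal CMV promoter plus tandem NF-κB response elements) and stimulated with 10 ng/mL TNFα. Compounds were tested across a concentration range, with a DMSO vehicle control and sulfasalazine (1.0 µM) as positive control. Luciferase activity was read out, data are mean ± SD (n = 3), and IC50 was derived from the dose–response.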

HepG2 [4] = experiment: as §1; type: cell-based; method in brief: as §2

pIC50 [3]	SMILES	inhibition (HepG2 [1])	inhibition (HepG2 [2])	inhibition (HepG2 [4])
5.18	C/C1=C\[C@@H]2O[C@@H](O)[C@@]3(C)O[C@@]23CC/C(C)=C/CC[C@](C)(O)[C@H](O)CC1	Dose-dependent effect	Dose-dependent effect	Dose-dependent effect
< 4.70	C=C1CO[C@H]2/C=C(\C)CC[C@@H](O)[C@@](C)(O)C/C=C/[C@@](C)(O)CC[C@@]12O	–	–	–
5.20	C/C1=C\[C@@H]2O[C@@H](O)[C@@]3(C)O[C@@]23CC/C(C)=C/CC[C@](C)(O)[C@@H](O)CC1	Dose-dependent effect	Dose-dependent effect	Dose-dependent effect
< 4.70	C=C1CO[C@H]2/C=C(\C)CC[C@@H](O)[C@@](C)(O)C/C=C/[C@](C)(O)CC[C@@]12O	–	–	–

SMILES	pIC50 [3]	inhibition (HepG2 [1])	inhibition (HepG2 [2])	inhibition (HepG2 [4])
O=C(O)c1cc(/N=N/c2ccc(S(=O)(=O)Nc3ccccn3)cc2)ccc1O [SULFASALAZINE]	6.05	–	–	–
